From ChEMBL document CHEMBL1122485, “Antibacterially active substituted anilides of carboxylic and sulfonic acids” (1983)
In brackets after ≈: the same amount, converted by molar mass.

Tests used:
[1] = test system: Lactiplantibacillus plantarum; test: Activity at 10 ppm against Lactobacillus plantarum; x=Effective; assay type: functional, organism-based
Outline: (§1)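 Gram-positive panel on nutrient agar containing compound at 10, 1.0 and 0.1 ppm, duplicate plates. Six 15-µL drops per species, each holding 10⁷ vegetative cells (10⁶ for L. plantarum). Hexachlorophene and no-compound plates were run alongside. Plates were incubated 5 days at 30 °C and scored for growth. MIC was taken as the lowest level with no colonies on either plate.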

Staphylococcus aureus [2] = test: Bactericidal activity against Staphylococcus aureus ATCC 6538 at 10 ppm concentration; - = Negative; assay type: functional, organism-based
Outline: (§2)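 S. aureus was inoculated at 10⁷/mL into 10 mL nutrient broth with 10 ppm compound. Those tubes were centrifuged (10000g, 10 min), resuspended in sterile diluent and streaked onto nutrient agar. Colonies after 48 h at 30 °C meant bacteriostatic; none meant bactericidal.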

Bacillus cereus = test: Activity at 10 ppm against Bacillus cereus NRRL 3711; x=Effective; assay type: functional, organism-based; outline: as §1
Staphylococcus aureus [3] = test: Activity at 10 ppm against Staphylococcus aureus ATCC 6538; x=Effective; assay type: functional, organism-based
Staphylococcus aureus [4] = test: Minimum inhibitory concentration against staphylococcus aureus ATCC 6538; assay type: functional
Outline: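 Agar dilution: 1% stocks in 95% ethanol or water, serially diluted into nutrient agar (pH 6.8) to 1000, 100, 10 and 1 ppm. Plates were dried 30 min at 37 °C and spotted with ten drops of 24-h nutrient broth culture. Incubation was 48 h at 37 °C, in duplicate, with hexachlorophene as standard. MIC was the lowest level with no growth of any inoculum on either dish.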

Enterococcus faecalis = test: Activity at 10 ppm against Streptococcus faecalis; x=Effective; assay type: functional, organism-based; outline: as §1
Staphylococcus aureus [5] = test: Bacteriostatic activity against Staphylococcus aureus ATCC 6538 at 10 ppm concentration; + =Positive; assay type: functional, organism-based; outline: as §2

Structure (SMILES)	MIC (Staphylococcus aureus [4]) [µg/mL]	other results
CCCCCCCC(=O)Nc1cc([N+](=O)[O-])ccc1O	1 (≈ 3.57 µM)	Activity [1]: Concentration effective; Activity (Staphylococcus aureus [2]): Negative; Activity (Bacillus cereus): Concentration effective; Activity (Staphylococcus aureus [3]): Concentration effective; Activity (Enterococcus faecalis): Concentration effective; Activity (Staphylococcus aureus [5]; Bacteria): Negative
O=S(=O)(Nc1ccc(Cl)c(Cl)c1)c1ccc(Cl)c(Cl)c1	1 (≈ 2.69 µM)	Activity [1]: Concentration effective; Activity (Staphylococcus aureus [2]): Negative; Activity (Bacillus cereus): Concentration effective; Activity (Staphylococcus aureus [3]): Concentration effective; Activity (Enterococcus faecalis): Concentration effective; Activity (Staphylococcus aureus [5]): Negative
O=C(Cc1ccccc1)Nc1cc(Cl)ccc1O	100 (≈ 382 µM)	–
O=C(Nc1cc(Cl)ccc1O)c1ccc(Cl)c(Cl)c1	> 1000	–
COC(=O)CCCCCCCC(=O)Nc1ccc(Cl)c(Cl)c1	1 (≈ 2.89 µM)	–
C=C(CCCCCC)C(=O)Nc1cc(Cl)ccc1O	1 (≈ 3.55 µM)	–
C=C(CCCCC)C(=O)Nc1ccc(Cl)c([N+](=O)[O-])c1	10 (≈ 33.7 µM)	–
COC(=O)CCC(=O)Nc1c(Cl)cccc1Cl	1000 (≈ 3620 µM)	–
C=C(CCCCCCC)C(=O)Nc1cc(Cl)cc(Cl)c1	10 (≈ 31.8 µM)	–
O=C(O)CCCCCCC(=O)Nc1ccc(Cl)c([N+](=O)[O-])c1	100 (≈ 304 µM)	–
CCCCCC(=O)Nc1cc([N+](=O)[O-])ccc1O	10 (≈ 39.6 µM)	–
COC(=O)CCCCCCCC(=O)Nc1ccc(Cl)c([N+](=O)[O-])c1	1000 (≈ 2800 µM)	–
O=C(O)CCCCCCCC(=O)Nc1ccc(Cl)c(Cl)c1	1 (≈ 3.01 µM)	–
CCc1ccc(S(=O)(=O)Nc2ccc(Cl)c(Cl)c2)cc1	10 (≈ 30.3 µM)	–
CCC(C(=O)Nc1ccc(Cl)c(Cl)c1)c1ccccc1 (stereo unspecified)	10 (≈ 32.4 µM)	–
CCCCCCCCCCCC(=O)Nc1cc(Cl)cc(Cl)c1	10 (≈ 29 µM)	–
CCCc1ccc(C(=O)Nc2cc([N+](=O)[O-])ccc2O)cc1	10 (≈ 33.3 µM)	–
CCCCCCC(=O)Nc1ccc(Cl)c(Cl)c1	10 (≈ 36.5 µM)	–
O=C(O)CCCCCCC(=O)Nc1ccc(Cl)c(Cl)c1	100 (≈ 314 µM)	–
CCCCc1ccc(S(=O)(=O)Nc2cc([N+](=O)[O-])ccc2O)cc1	10 (≈ 28.5 µM)	Activity [1]: Concentration effective; Activity (Staphylococcus aureus [2]): Negative; Activity (Bacillus cereus): Concentration effective; Activity (Staphylococcus aureus [3]): Concentration effective; Activity (Staphylococcus aureus [5]): Negative
CCCCCCC(=O)Nc1cc(Cl)ccc1O	10 (≈ 39.1 µM)	–
CCC(C(=O)Nc1cc(Cl)ccc1O)c1ccccc1 (stereo unspecified)	10 (≈ 34.5 µM)	–
CCCCCCCCC(=O)Nc1cc([N+](=O)[O-])ccc1O	10 (≈ 34 µM)	–
CCCc1ccc(S(=O)(=O)N(Cc2ccc(Cl)cc2)c2ccc(Cl)c(Cl)c2)cc1	> 1000	–
O=[N+]([O-])c1cc(NS(=O)(=O)c2ccc(Cl)c(Cl)c2)ccc1Cl	1 (≈ 2.62 µM)	Activity [1]: Concentration effective; Activity (Staphylococcus aureus [2]): Negative; Activity (Enterococcus faecalis): Concentration effective; Activity (Staphylococcus aureus [5]): Negative
CC(CC(=O)Nc1ccc(Cl)c(Cl)c1)c1ccccc1 (stereo unspecified)	10 (≈ 32.4 µM)	–

Structure (SMILES)	MIC (Staphylococcus aureus [4]) [µg/mL]	other results
CCCCCCCCCC(=O)Nc1cc(Cl)cc(Cl)c1	10 (≈ 31.6 µM)	–
CCCc1ccc(C(=O)Nc2cc(Cl)ccc2O)cc1	> 1000	–
CCCCCCCCCC(=O)Nc1cc(Cl)ccc1O	1 (≈ 3.36 µM)	–
O=C(Nc1ccc(Cl)c(Cl)c1)c1ccc(Cl)c(Cl)c1	> 1000	–
CCCCCCCCCCCC(=O)Nc1ccc(Cl)c(Cl)c1	100 (≈ 290 µM)	–
CCC(C)c1ccc(S(=O)(=O)Nc2ccc(Cl)c(Cl)c2)cc1 (stereo unspecified)	10 (≈ 27.9 µM)	–
C=C(CCCCCC)C(=O)Nc1cc(Cl)cc(Cl)c1	1 (≈ 3.33 µM)	Activity [1]: Concentration effective; Activity (Staphylococcus aureus [2]): Negative; Activity (Staphylococcus aureus [3]): Concentration effective; Activity (Staphylococcus aureus [5]): Negative
C=C(CCCCCCC)C(=O)Nc1ccc(Cl)c([N+](=O)[O-])c1	1 (≈ 3.08 µM)	–
CCCCCCC(=O)Nc1cc([N+](=O)[O-])ccc1O	10 (≈ 37.6 µM)	–
COC(=O)CCCCC(=O)Nc1ccc(Cl)c([N+](=O)[O-])c1	100 (≈ 318 µM)	–
O=C(Nc1cc([N+](=O)[O-])ccc1O)c1ccc(Cl)c(Cl)c1	10 (≈ 30.6 µM)	–
C=C(CCCCC)C(=O)Nc1ccc(Cl)c(Cl)c1	10 (≈ 34.9 µM)	–
O=S(=O)(Nc1cc(Cl)ccc1O)c1ccc(Cl)c(Cl)c1	10 (≈ 28.4 µM)	–
C=C(CCCCC)C(=O)Nc1cc(Cl)ccc1O	100 (≈ 373 µM)	–
CCCCCC(=O)Nc1ccc(Cl)c([N+](=O)[O-])c1	10 (≈ 36.9 µM)	–
C=C(CCCC)C(=O)Nc1cc(Cl)ccc1O	100 (≈ 394 µM)	–
CCCCCCCCCC(=O)Nc1ccc(Cl)c(Cl)c1	10 (≈ 31.6 µM)	–
CCCCCC(=O)Nc1cc(Cl)ccc1O	10 (≈ 41.4 µM)	–
CCCCc1ccc(S(=O)(=O)Nc2ccc(Cl)c(Cl)c2)cc1	10 (≈ 27.9 µM)	–
COC(=O)CCCCCCCCC(=O)Nc1ccc(Cl)c([N+](=O)[O-])c1	> 1000	–
O=C(O)CCCCC(=O)Nc1ccc(Cl)c([N+](=O)[O-])c1	100 (≈ 333 µM)	–
O=C(O)CCCCCCCC(=O)Nc1ccc(Cl)c([N+](=O)[O-])c1	100 (≈ 292 µM)	–
COC(=O)CCCCCCCCC(=O)Nc1ccc(Cl)c(Cl)c1	> 1000	–
CCCCCCCCCCCC(=O)Nc1ccc(Cl)c([N+](=O)[O-])c1	> 1000	–
CCCCc1ccc(C(=O)Nc2cc(Cl)ccc2O)cc1	1000 (≈ 3290 µM)	–
C=C(CCCCCCC)C(=O)Nc1cc(Cl)ccc1O	1 (≈ 3.38 µM)	–

Structure (SMILES)	MIC (Staphylococcus aureus [4]) [µg/mL]	other results
CCCc1ccc(S(=O)(=O)N(C)c2ccc(Cl)c(Cl)c2)cc1	> 1000	–
CCCCCCC(=O)Nc1ccc(Cl)c([N+](=O)[O-])c1	10 (≈ 35.1 µM)	–
O=C(CCc1ccccc1)Nc1ccc(Cl)c(Cl)c1	1 (≈ 3.4 µM)	–
C=C(CCCC)C(=O)Nc1ccc(Cl)c(Cl)c1	10 (≈ 36.7 µM)	–
C=C(CCCCCCCCCC)C(=O)Nc1cc(Cl)ccc1O	1 (≈ 2.96 µM)	–
CCCCCCc1ccc(C(=O)Nc2ccc(Cl)c(Cl)c2)cc1	> 1000	–
CCc1ccc(C(=O)Nc2ccc(Cl)c(Cl)c2)cc1	> 1000	–
O=S(=O)(Nc1ccc(Cl)c(Cl)c1)c1cc(Cl)ccc1Cl	1000 (≈ 2690 µM)	–
C=C(CCCCC)C(=O)Nc1cc([N+](=O)[O-])ccc1O	10 (≈ 35.9 µM)	–
C=C(CCCCCCCCCC)C(=O)Nc1ccc(Cl)c(Cl)c1	> 1000	–
CCCCCCC(=O)Nc1cc(Cl)cc(Cl)c1	1 (≈ 3.65 µM)	Activity [1]: Concentration effective; Activity (Staphylococcus aureus [2]): Negative; Activity (Staphylococcus aureus [3]): Concentration effective; Activity (Staphylococcus aureus [5]): Negative
CCCCCCCCCCCC(=O)Nc1cc([N+](=O)[O-])ccc1O	1000 (≈ 2970 µM)	–
CCCCCC(=O)Nc1cc(Cl)cc(Cl)c1	10 (≈ 38.4 µM)	–
C=C(CCCCCCCC)C(=O)Nc1ccc(Cl)c(Cl)c1	1 (≈ 3.05 µM)	–
CCCc1ccc(C(=O)Nc2ccc(Cl)c(Cl)c2)cc1	> 1000	–
CCCCCCCC(=O)Nc1cc(Cl)ccc1O	10 (≈ 37.1 µM)	–
C=C(CCCCCCC)C(=O)Nc1ccc(Cl)c(Cl)c1	1 (≈ 3.18 µM)	–
O=[N+]([O-])c1ccc(O)c(NS(=O)(=O)c2ccc(Cl)c(Cl)c2)c1	10 (≈ 27.5 µM)	–
C=C(CCCCCC)C(=O)Nc1ccc(Cl)c(Cl)c1	1 (≈ 3.33 µM)	–
CC(C)c1ccc(S(=O)(=O)Nc2cc(Cl)ccc2O)cc1	10 (≈ 30.7 µM)	–
Cc1ccc(S(=O)(=O)Nc2ccc(Cl)c(Cl)c2)cc1	10 (≈ 31.6 µM)	–
C=C(CCCCCC)C(=O)Nc1ccc(Cl)c([N+](=O)[O-])c1	1 (≈ 3.22 µM)	–
CCCCc1ccc(S(=O)(=O)Nc2cc(Cl)ccc2O)cc1	10 (≈ 29.4 µM)	–
COC(=O)CCCCC(=O)Nc1ccc(Cl)c(Cl)c1	1000 (≈ 3290 µM)	–
C=C(CCCCCCCCCC)C(=O)Nc1cc(Cl)cc(Cl)c1	> 1000	–
COC(=O)CCC(=O)Nc1ccc(Cl)c(Cl)c1	1000 (≈ 3620 µM)	–

Structure (SMILES)	MIC (Staphylococcus aureus [4]) [µg/mL]	other results
CCCc1ccc(S(=O)(=O)Nc2cc([N+](=O)[O-])ccc2O)cc1	1 (≈ 2.97 µM)	–
CCCCCCCCCC(=O)Nc1ccc(Cl)c([N+](=O)[O-])c1	10 (≈ 30.6 µM)	–
CC(C)c1ccc(S(=O)(=O)Nc2ccc(Cl)c(Cl)c2)cc1	10 (≈ 29 µM)	–
O=C(Cc1ccccc1)Nc1ccc(Cl)c(Cl)c1	> 1000	–
CCCCCCCCC(=O)Nc1cc(Cl)cc(Cl)c1	1 (≈ 3.31 µM)	–
O=C(O)CCCCC(=O)Nc1ccc(Cl)c(Cl)c1	1000 (≈ 3450 µM)	–
O=C(O)CCC(=O)Nc1c(Cl)cccc1Cl	> 1000	–
C=C(CCCCCCCC)C(=O)Nc1cc(Cl)cc(Cl)c1	10 (≈ 30.5 µM)	–
CCCCCCCCCCCC(=O)Nc1cc(Cl)ccc1O	1 (≈ 3.07 µM)	–
C=C(CCCCCCCC)C(=O)Nc1cc(Cl)ccc1O	1 (≈ 3.23 µM)	–
O=C(O)CCC(=O)Nc1ccc(Cl)c(Cl)c1	1000 (≈ 3820 µM)	–
CCCCc1ccc(C(=O)Nc2ccc(Cl)c(Cl)c2)cc1	1000 (≈ 3100 µM)	–
C=C(CCCCCCCC)C(=O)Nc1ccc(Cl)c([N+](=O)[O-])c1	1 (≈ 2.95 µM)	–
C=C(CCCC)C(=O)Nc1cc(Cl)cc(Cl)c1	10 (≈ 36.7 µM)	–
CCCCCC(=O)Nc1ccc(Cl)c(Cl)c1	10 (≈ 38.4 µM)	–
Cc1ccc(C(=O)Nc2ccc(Cl)c(Cl)c2)cc1	1000 (≈ 3570 µM)	–
CCCc1ccc(S(=O)(=O)Nc2ccc(Cl)c([N+](=O)[O-])c2)cc1	10 (≈ 28.2 µM)	–
CCCCCCCCC(=O)Nc1ccc(Cl)c(Cl)c1	1 (≈ 3.31 µM)	–
CCCCc1ccc(C(=O)Nc2cc([N+](=O)[O-])ccc2O)cc1	1 (≈ 3.18 µM)	–
COC(=O)CCCCCCC(=O)Nc1ccc(Cl)c([N+](=O)[O-])c1	1000 (≈ 2920 µM)	–
O=C(O)CCCCCCCCC(=O)Nc1ccc(Cl)c([N+](=O)[O-])c1	> 1000	–
O=C(CCc1ccccc1)Nc1cc(Cl)ccc1O	100 (≈ 363 µM)	–
COC(=O)CCCCCCC(=O)Nc1ccc(Cl)c(Cl)c1	1000 (≈ 3010 µM)	–
O=C(O)CCCCCCCCC(=O)Nc1ccc(Cl)c(Cl)c1	> 1000	–
